Reference: ChEMBL document CHEMBL4138186, “Synthesis and bio-evaluation of indole-chalcone based benzopyrans as promising antiligase and antiproliferative agents” (Eur J Med Chem, 2018)
Activity calls are given as the source filed them. The calls are words filed in the database; no cut-off is given here.

Tests used:
HeLa = assay: Antiproliferative activity against human HeLa cells at 10 uM after 48 hrs by MTT assay; format: functional, cell-based
How it was run: (§1)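 Cells seeded and allowed to adhere overnight, then given compound from 10 mM DMSO stock; DMSO alone as vehicle control. Grown 48 h, MTT (5 mg/ml) added for 3 h, formazan dissolved in DMSO, absorbance read at 590 nm. % inhibition = (A control − A treated)/A control × 100; three independent biological replicates. Single-point screen at 10 μM; IC50 from three independent experiments.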

[1] = target: DNA ligase 1 (Homo sapiens) (UniProt P18858); assay: Inhibition of human Lig1 at 10 uM using double strand nicked DNA as substrate after 30 mins in presence of ATP by acrylamide-based fluorescence-assay
DNA ligase 1 (Homo sapiens), sequence (P18858 whole entry): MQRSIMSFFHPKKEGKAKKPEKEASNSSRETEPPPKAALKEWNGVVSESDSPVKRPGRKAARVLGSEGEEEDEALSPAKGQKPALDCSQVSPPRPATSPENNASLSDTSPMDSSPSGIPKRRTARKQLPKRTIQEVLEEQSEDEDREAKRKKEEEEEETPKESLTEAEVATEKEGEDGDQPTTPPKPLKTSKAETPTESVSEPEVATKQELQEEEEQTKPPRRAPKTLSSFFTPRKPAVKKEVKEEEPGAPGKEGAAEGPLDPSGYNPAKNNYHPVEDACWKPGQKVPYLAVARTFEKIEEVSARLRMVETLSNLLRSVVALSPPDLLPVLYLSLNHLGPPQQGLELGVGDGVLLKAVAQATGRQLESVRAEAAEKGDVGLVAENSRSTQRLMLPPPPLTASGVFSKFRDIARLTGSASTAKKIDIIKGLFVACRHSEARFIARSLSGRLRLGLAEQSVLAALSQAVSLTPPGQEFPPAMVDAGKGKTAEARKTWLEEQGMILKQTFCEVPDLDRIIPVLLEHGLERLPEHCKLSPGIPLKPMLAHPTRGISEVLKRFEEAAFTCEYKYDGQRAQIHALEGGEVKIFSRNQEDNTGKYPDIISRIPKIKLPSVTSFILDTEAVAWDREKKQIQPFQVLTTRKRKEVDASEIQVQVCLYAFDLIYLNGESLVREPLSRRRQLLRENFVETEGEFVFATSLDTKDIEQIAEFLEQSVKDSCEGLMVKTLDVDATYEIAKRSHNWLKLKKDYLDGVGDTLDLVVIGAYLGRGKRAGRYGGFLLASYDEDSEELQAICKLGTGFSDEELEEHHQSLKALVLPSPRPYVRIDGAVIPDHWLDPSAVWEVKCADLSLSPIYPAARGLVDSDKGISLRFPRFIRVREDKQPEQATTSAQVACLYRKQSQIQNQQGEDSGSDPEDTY
How it was run: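 Cy3-labelled nicked duplex (52-mer annealed to 25- and 27-mers; 1 pmol) with purified hLigI (0.2 pmol) in 50 mM Tris-Cl pH 7.5, 10 mM MgCl2, 0.25 mg/mL BSA, 100 mM NaCl, 500 µM ATP. Compound at 10 μM; 30 min at 37 °C. Stopped with formamide/EDTA; ligated and unligated strands separated on 7 M urea/12% denaturing gel. Triplicate.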

MDA-MB-231 = assay: Antiproliferative activity against human MDA-MB-231 cells at 10 uM after 48 hrs by MTT assay; format: functional, cell-based; how it was run: as §1
DLD-1 = assay: Antiproliferative activity against human DLD1 cells at 10 uM after 48 hrs by MTT assay; format: functional, cell-based; how it was run: as §1
4T1 (Mus musculus) = assay: Antiproliferative activity against mouse 4T1 cells at 10 uM after 48 hrs by MTT assay
HepG2 = assay: Antiproliferative activity against human HepG2 cells at 10 uM after 48 hrs by MTT assay; format: functional, cell-based; how it was run: as §1

Structure (SMILES)	inhibition [1] [%]	Activity (HeLa)	Activity (MDA-MB-231)	Activity (DLD-1)	Activity (4T1 (Mus musculus))	Activity (HepG2)
COc1ccc2[nH]c(C)c(C3C(C#N)=C(N)Oc4c3cc(/C=C/C(=O)c3cccs3)cc4C(C)(C)C)c2c1 (configuration not stated)	< 20	Active	Active	Active	Active	Active
Cc1ccc(C(=O)/C=C/c2cc3c(c(C(C)(C)C)c2)OC(N)=C(C#N)C3c2c(C)[nH]c3ccccc23)cc1 (configuration not stated)	< 20					
Cc1cc(/C=C/C(=O)c2cccs2)cc2c1OC(N)=C(C#N)C2c1c(C)[nH]c2ccccc12 (configuration not stated)	> 45	Active	Active	Active	Active	Active
Cc1[nH]c2ccccc2c1C1C(C#N)=C(N)Oc2c1cc(/C=C/C(=O)c1ccc(Cl)cc1)cc2C(C)(C)C (configuration not stated)	> 50					

Second part, led by results:

inhibition [1] [%]	Structure (SMILES)	Activity (HeLa)	Activity (MDA-MB-231)	Activity (DLD-1)	Activity (4T1 (Mus musculus))	Activity (HepG2)
> 45	COc1ccc2[nH]c(C)c(C3C(C#N)=C(N)Oc4c3cc(/C=C/C(=O)c3ccc(C)cc3)cc4C(C)(C)C)c2c1 (configuration not stated)					
> 50	COc1ccc(C(=O)/C=C/c2cc3c(c(C(C)(C)C)c2)OC(N)=C(C#N)C3c2c(C)[nH]c3ccc(Cl)cc23)cc1 (configuration not stated)					
> 50	Cc1ccc(C(=O)/C=C/c2cc3c(c(C(C)(C)C)c2)OC(N)=C(C#N)C3c2c(C)[nH]c3ccc(Cl)cc23)cc1 (configuration not stated)					
